Active and inactive are the calls of the source. The calls are words filed in the database; no cut-off is given here.

Assay [1] deals with Induced myeloid leukemia cell differentiation protein Mcl-1 (Homo sapiens, UniProt Q07820). Nature of the assay: Binding affinity to N-terminus 8X His-tagged human Mcl1 expressed in Escherichia coli BL21 (DE3) cells after 2 hrs by fluorescence polarization assay. The essentials: (§1)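 Competitive FP binding: serially diluted inhibitor in DMSO added to preincubated protein/fluorescent probe complex, 2 h at room temperature with gentle shaking. Final protein/probe: Bcl-2 1.5 nM/1 nM; Bcl-xL 10 nM/2 nM; Mcl-1 20 nM/2 nM. IC50 from nonlinear regression; Ki calculated from IC50, probe Kd and protein/probe concentrations.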
(In general: Fluorescence polarisation rises when a labelled molecule tumbles more slowly, as on binding a larger partner.)

For assay [2], the system named is NCI-H1417. As to the kind of experiment: Growth inhibition of human NCI-H1417 cells after 4 days by WST8 assay. In kind it is functional, cell-based. The following applies: NCI-H1417, 96 h. (In general: Tetrazolium dyes change colour on reduction, which living cells bring about.)
The target of assay [3] is Bcl-2-like protein 1 (Homo sapiens, UniProt Q07817). As to the kind of experiment: Binding affinity to N-terminus 8X His-tagged human Bcl-xL expressed in Escherichia coli BL21 (DE3) cells after 2 hrs by fluorescence polarization assay. In short, it runs like this: as §1
Assay [4] is described as follows: Growth inhibition of human NCI-H146 cells after 4 days by WST8 assay. Conditions: NCI-H146, 96 h. In kind it is functional, cell-based.
The target in assay [5] is Apoptosis regulator Bcl-2 (Homo sapiens, UniProt P10415). Nature of the assay: Binding affinity to N-terminus 6X His-tagged human Bcl2 expressed in Escherichia coli BL21 (DE3) cells after 2 hrs by fluorescence polarization assay. The essentials:
as §1

Assay [6] concerns NCI-H146. Nature of the assay: Induction of apoptosis in human NCI-H146 cells assessed as caspase 3 cleavage at 100 nM after 24 hrs by Western blot analysis. In kind it is functional, cell-based. The essentials:
(§2)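 H146 cells treated 24 h, lysed on ice 20 min in RIPA buffer (1% NP40, 0.5% Na-deoxycholate, 0.1% SDS in PBS) with 1 μmol/L PMSF and protease inhibitors. Lysates cleared, protein quantified, run on 4–20% SDS-PAGE, blotted to PVDF, blocked in 5% milk. Rabbit anti-PARP and anti-caspase-3, GAPDH loading control; HRP secondary with chemiluminescent detection.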

Assay [7] concerns NCI-H146. As to the kind of experiment: Induction of apoptosis in human NCI-H146 cells assessed as PARP cleavage at 100 nM after 24 hrs by Western blot analysis. In kind it is functional, cell-based. In short, it runs like this: as §2
On the technique in general: A western blot detects proteins with antibodies after separation by electrophoresis.

Assay [8] concerns NCI-H146. Nature of the assay: Cytotoxicity against human NCI-H146 cells assessed as cell death after 24 hrs by trypan blue assay. It counts as functional, cell-based. The essentials: (§3)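 H146 cells exposed to compound for 24 h, then harvested and stained with trypan blue. Cells staining blue or looking morphologically unhealthy were scored dead; at least 100 cells counted per sample.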

Assay [9] concerns NCI-H146. As to the kind of experiment: Cytotoxicity against human NCI-H146 cells assessed as cell death at 30 to 100 nM after 24 hrs by trypan blue assay. In kind it is functional, cell-based. In short, it runs like this: as §3
Assay [10] is described as follows: Cytotoxicity against human NCI-H146 cells assessed as cell death at 300 nM after 24 hrs by trypan blue assay. In kind it is functional. The essentials: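 H146 human small cell lung cancer line, grown in RPMI-1640 with 10% FBS, exposed to compound for 24 h. Cells then harvested and stained with trypan blue. Blue-stained or morphologically unhealthy cells counted as dead, with at least 100 cells scored per sample.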

Chain of Induced myeloid leukemia cell differentiation protein Mcl-1 (Q07820 whole entry): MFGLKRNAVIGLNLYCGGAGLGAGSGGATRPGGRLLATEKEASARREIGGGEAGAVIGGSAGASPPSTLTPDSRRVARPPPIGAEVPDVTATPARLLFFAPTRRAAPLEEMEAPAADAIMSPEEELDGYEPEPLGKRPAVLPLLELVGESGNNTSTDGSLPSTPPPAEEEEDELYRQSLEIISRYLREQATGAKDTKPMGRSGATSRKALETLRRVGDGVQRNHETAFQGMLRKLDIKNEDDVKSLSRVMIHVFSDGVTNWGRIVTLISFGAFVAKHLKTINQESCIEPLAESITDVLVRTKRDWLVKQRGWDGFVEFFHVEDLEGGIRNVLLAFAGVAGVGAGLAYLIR
Chain of Bcl-2-like protein 1 (Q07817 whole entry): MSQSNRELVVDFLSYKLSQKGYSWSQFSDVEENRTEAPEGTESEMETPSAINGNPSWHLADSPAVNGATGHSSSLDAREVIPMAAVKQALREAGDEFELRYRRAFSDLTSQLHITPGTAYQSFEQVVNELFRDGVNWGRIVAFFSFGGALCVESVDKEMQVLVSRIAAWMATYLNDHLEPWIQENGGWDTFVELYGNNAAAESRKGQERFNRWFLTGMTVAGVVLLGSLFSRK
Chain of Apoptosis regulator Bcl-2 (P10415 whole entry): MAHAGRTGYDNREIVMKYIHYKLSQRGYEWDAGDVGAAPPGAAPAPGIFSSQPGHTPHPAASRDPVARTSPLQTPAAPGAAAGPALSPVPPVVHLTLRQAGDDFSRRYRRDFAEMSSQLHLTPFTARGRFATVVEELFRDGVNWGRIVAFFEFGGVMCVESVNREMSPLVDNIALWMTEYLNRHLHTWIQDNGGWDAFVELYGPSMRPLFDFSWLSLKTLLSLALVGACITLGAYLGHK

One may read the IC50 as the concentration needed to halve the response being measured. Higher therefore signals weaker potency in that assay. As a reminder, the Ki is the dissociation constant of the complex between target and ligand, obtained from inhibition or displacement. Read a high Ki as lower affinity. For `CN(C)CC[C@H](CSc1ccccc1)Nc1ccc(S(=O)(=O)Nc2ccc(N3CCN(c4ccc(-c5c(-c6ccc(Cl)cc6)cn(CC[C@H](O)CO)c5C(=O)NCCCN5CCN(C)CC5)cc4)CC3)cc2)cc1[N+](=O)[O-]`, the IC50 is over 10000 nM in assay [1]; 3300 nM in [2]; 7.6 nM in assay [3]; 2500 nM in assay [4]; 33.9 nM in assay [5]. Moreover, the Ki in assay [3] is under 1 nM; in [5], 8.5 nM.

For `CN(C)CC[C@H](CSc1ccccc1)Nc1ccc(S(=O)(=O)NC(=O)c2ccc(N3CCN(Cc4ccccc4-c4ccc(Cl)cc4)CC3)cc2)cc1[N+](=O)[O-]` [ABT 737], the IC50 in assay [2] was found to be 130 nM; in assay [4], 97 nM.

In the case of `CN1CCN(CCCNC(=O)c2c(-c3ccccc3)c(-c3ccc(Cl)cc3)cn2CC[C@H](O)CO)CC1`, the IC50 in assay [1] was over 100000 nM; in assay [2] it was over 10000 nM; in assay [3] it was 453000 nM; in assay [4] it was over 10000 nM; in assay [5], 213000 nM. Further, in assay [5], affinity was put at a Ki of 78000 nM.

On to `CN(C)CC[C@H](CSc1ccccc1)Nc1ccc(S(=O)(=O)Nc2ccccc2)cc1[N+](=O)[O-]`, for which the IC50 in assay [1] is over 100000 nM; in [2] it was over 10000 nM; in assay [3], 547000 nM; in assay [4], over 10000 nM; in [5] it was over 100000 nM. This compound also returned a Ki in [3] of 166000 nM.

Take `CN(C)CC[C@H](CSc1ccccc1)Nc1ccc(S(=O)(=O)Nc2ccc(N3CCN(c4cccc(-c5c(-c6ccc(Cl)cc6)cn(CC[C@H](O)CO)c5C(=O)NCCCN5CCN(C)CC5)c4)CC3)cc2)cc1[N+](=O)[O-]`: the IC50 in [1] was over 10000 nM; in assay [2], 1800 nM; in [3], 6.2 nM; in assay [4] it was 2000 nM; in assay [5], 1.3 nM. In addition, the Ki in assay [3] is under 1 nM; in [5], under 0.6 nM.

Take `CN(C)CC[C@H](CSc1ccccc1)Nc1ccc(S(=O)(=O)Nc2ccc(N3CCN(Cc4ccccc4-c4ccc(Cl)cc4)CC3)cc2)cc1[N+](=O)[O-]`: the IC50 is over 10000 nM in assay [1]; over 10000 nM in assay [2]; 88.3 nM in [3]; over 10000 nM in [4]; 85.3 nM in [5]. Also, the figures for the Ki in assay [3] and in assay [5] were 24.7 nM and 21.8 nM, respectively.

As for `CN(C)CC[C@H](CSc1ccccc1)Nc1ccc(S(N)(=O)=O)cc1[N+](=O)[O-]`, the 50% inhibitory concentration (IC50) in assay [1] was over 100000 nM; in [2], over 10000 nM; in assay [3], 238000 nM; in [4], over 10000 nM; in assay [5], over 100000 nM. The compound further came in with a Ki in assay [3] of 75000 nM.

As for `CN(C)CC[C@H](CSc1ccccc1)Nc1ccc(S(=O)(=O)Nc2ccc(N3CCN(c4cccc(-c5c(-c6ccc(Cl)cc6)cn(C)c5C(=O)NCCCN5CCN(C)CC5)c4)CC3)cc2)cc1[N+](=O)[O-]`, the concentration for half-maximal inhibition (IC50) in assay [1] was over 10000 nM; in [2], 650 nM; in assay [3], 4.9 nM; in assay [4], 430 nM; in assay [5], 0.6 nM. The Ki is under 1 nM in assay [3] and under 0.6 nM in assay [5].

For `CN(C)CC[C@H](CSc1ccccc1)Nc1ccc(S(=O)(=O)Nc2ccc(N3CCN(c4cccc(-c5c(-c6ccc(Cl)cc6)cn(C)c5C(=O)O)c4)CC3)cc2)cc1[N+](=O)[O-]`, the concentration for half-maximal inhibition (IC50) in [1] was over 2000 nM; in [2] it was 552 nM; in assay [3] it was 3.6 nM; in assay [4], 340 nM; in assay [5] it was 1.7 nM. Moreover, the result in [6] and in assay [7] was Active. The Ki is under 1 nM in assay [3] and under 0.6 nM in assay [5]. The Activity entry in assay [8] was “Dose-dependent effect”.

In the case of `CCc1c(-c2ccc(Cl)cc2)c(-c2cccc(N3CCN(c4ccc(NS(=O)(=O)c5ccc(N[C@H](CCN(C)C)CSc6ccccc6)c([N+](=O)[O-])c5)cc4)CC3)c2)c(C(=O)O)n1C`, the IC50 in assay [1] was over 2000 nM; in assay [3] it was 7.5 nM. Further, the result in assay [6], in [7] and in assay [9] was Active. The inhibitory constant (Ki) in [3] was under 1 nM. The Activity result in [8] is “Dose-dependent effect”; in assay [10], over 70%.

In the case of `CN(C)CC[C@H](CSc1ccccc1)Nc1ccc(S(=O)(=O)NC(=O)c2ccc(N3CCN(c4cccc(-c5c(-c6ccc(Cl)cc6)cn(CC[C@H](O)CO)c5C(=O)NCCCN5CCN(C)CC5)c4)CC3)cc2)cc1[N+](=O)[O-]`, the IC50 in assay [1] was over 10000 nM; in assay [2], over 10000 nM; in assay [3], 6.1 nM; in assay [4], over 10000 nM; in assay [5], 8.7 nM. For the same compound, the Ki in [3] was under 1 nM; in assay [5], 2 nM.

For `CN(C)CC[C@H](CSc1ccccc1)Nc1ccc(S(=O)(=O)Nc2ccc(C#Cc3cccc(-c4c(-c5ccc(Cl)cc5)cn(CC[C@H](O)CO)c4C(=O)NCCCN4CCN(C)CC4)c3)cc2)cc1[N+](=O)[O-]`, the concentration for half-maximal inhibition (IC50) in [1] is over 10000 nM; in [2], over 10000 nM; in assay [3], 12.6 nM; in assay [4], over 10000 nM; in assay [5], 6.6 nM. Moreover, the Ki in [3] was found to be 1.7 nM; in [5] it was 1.5 nM.

Consider `CN(C)CC[C@H](CSc1ccccc1)Nc1ccc(S(=O)(=O)Nc2ccc(N3CCNCC3)cc2)cc1[N+](=O)[O-]`, for which the IC50 in assay [1] is over 100000 nM; in assay [2] it was over 10000 nM; in assay [4], over 10000 nM.

Regarding `CN(C)CC[C@H](CSc1ccccc1)Nc1ccc(S(=O)(=O)NC(=O)c2ccc(C#Cc3cccc(-c4c(-c5ccc(Cl)cc5)cn(CC[C@H](O)CO)c4C(=O)NCCCN4CCN(C)CC4)c3)cc2)cc1[N+](=O)[O-]`, the IC50 was over 10000 nM in assay [1]; over 10000 nM in assay [2]; 5.7 nM in [3]; over 10000 nM in assay [4]; 1.9 nM in assay [5]. The Ki in assay [3] is under 1 nM.

As to `CCOC(=O)c1c(-c2cccc(N3CCN(c4ccc(NS(=O)(=O)c5ccc(N[C@H](CCN(C)C)CSc6ccccc6)c([N+](=O)[O-])c5)cc4)CC3)c2)c(-c2ccc(Cl)cc2)cn1C`, the IC50 in assay [1] is over 2000 nM; in assay [2], 7300 nM; in [3], 12.6 nM; in assay [4], 4900 nM; in assay [5], 45.8 nM. In addition, the Ki in assay [3] amounted to 1.7 nM; in assay [5] it was 11.6 nM.

For `CNC(=O)c1c(-c2cccc(N3CCN(c4ccc(NS(=O)(=O)c5ccc(N[C@H](CCN(C)C)CSc6ccccc6)c([N+](=O)[O-])c5)cc4)CC3)c2)c(-c2ccc(Cl)cc2)cn1C`, the IC50 was over 2000 nM in assay [1]; 650 nM in assay [2]; 6.3 nM in [3]; 400 nM in assay [4]; 5.3 nM in assay [5]. The inhibition constant Ki in [3] was under 1 nM; in assay [5], 1.2 nM.

On to `CN(C)CC[C@H](CSc1ccccc1)Nc1ccc(S(=O)(=O)Nc2ccc(NCCNc3cccc(-c4c(-c5ccc(Cl)cc5)cn(CC[C@H](O)CO)c4C(=O)NCCCN4CCN(C)CC4)c3)cc2)cc1[N+](=O)[O-]`, for which the IC50 in assay [1] is over 10000 nM; in assay [2] it was over 10000 nM; in assay [3], 44.1 nM; in [4], over 10000 nM; in [5], 60.6 nM. Also, the Ki in [3] amounted to 11.3 nM; in assay [5], 15.4 nM.

Regarding `CN(C)CC[C@H](CSc1ccccc1)Nc1ccc(S(=O)(=O)Nc2ccc(-c3cn(-c4cccc(-c5c(-c6ccc(Cl)cc6)cn(CC[C@H](O)CO)c5C(=O)NCCCN5CCN(C)CC5)c4)nn3)cc2)cc1[N+](=O)[O-]`, the IC50 in [1] is over 10000 nM; in assay [2] it was over 10000 nM; in [3] it was 4.8 nM; in assay [4], over 10000 nM; in assay [5], 1.4 nM. Also, the Ki in assay [3] was under 1 nM; in [5] it was under 0.6 nM.

For the compound `CN(C)CC[C@H](CSc1ccccc1)Nc1ccc(S(=O)(=O)Nc2ccc(N3CCN(c4cccc(-c5cn(C)cc5-c5ccc(Cl)cc5)c4)CC3)cc2)cc1[N+](=O)[O-]`, the IC50 in assay [1] was over 2000 nM; in [2], over 10000 nM; in assay [3], 34.4 nM; in assay [4] it was over 10000 nM; in [5] it was 82.6 nM. Further, the Ki was found to be 8.3 nM in assay [3] and 21.1 nM in [5].

The record behind these values is ChEMBL document CHEMBL2062483, “Design of Bcl-2 and Bcl-xL inhibitors with subnanomolar binding affinities based upon a new scaffold” (J Med Chem, 2012).
